Molecules are shown by their SMILES.

This assay has as its target Human immunodeficiency virus type 1 reverse transcriptase (Human immunodeficiency virus 1, UniProt Q72547). Put plainly: The compound was tested for the inhibition of human immunodeficiency virus-1 reverse transcriptase(HIV-1 RT). An outline of the steps: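 Ki by kinetics: HIV-1 RT p66 at 60 ng/mL with 0.4 μM poly(rA)-oligo(dT), inhibitor, and [3H]TTP varied over 4-20 μM, in pH 8.0 Tris buffer with 6 mM MgCl2, 8 mM DTT, 80 mM KCl. Incubated 37 °C for 30 min, then EDTA quench. 3H incorporation counted on DE-81 paper; Ki taken from double-reciprocal plots.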
`Cc1cn([C@H]2C[C@@H](O)[C@@H](OP(=O)(O)NP(=O)(O)NP(=O)(O)O)O2)c(=O)[nH]c1=O` registered a Ki of 19.1 µM.

In the case of `Cc1cn([C@H]2CC[C@@H](OP(=O)(O)NP(=O)(O)OP(=O)(O)O)O2)c(=O)[nH]c1=O`, the inhibition constant Ki stood at 15 µM.

`Cc1cn([C@H]2C[C@@H](N=[N+]=[N-])[C@@H](OP(=O)(O)NP(=O)(O)OP(=O)(O)O)O2)c(=O)[nH]c1=O` returned a Ki of 22 µM.

One may read the Ki as a dissociation constant, usually derived from enzyme kinetics or from competition with a known ligand.
